Data taken from ChEMBL document CHEMBL3352291, “Synthesis and structure-activity relationship of thiobarbituric acid derivatives as potent inhibitors of urease” (Bioorg Med Chem, 2014).

Test: Inhibition of Bacillus pasteurii urease using urea substrate assessed as reduction in ammonia production after 15 mins by indophenol's method
Parameters: species or system Sporosarcina pasteurii
Procedure, shortened: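 One unit of B. pasteurii urease in buffer containing 100 mM urea, incubated with test compound (added as 1 mM solution) at 30 °C for 15 min. Ammonia was measured by the indophenol method: phenol reagent and alkali reagent were added, and the increase in absorbance at 630 nm was read after 50 min on a plate reader.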
In the case of O=C1NC(=S)NC(=O)C1=Cc1c[nH]c2ccccc12, the IC50 is reported as 171 µM. Work on CN(C)c1ccc(C=C2C(=O)NC(=S)NC2=O)cc1 yielded an IC50 of 58.5 µM. Work on O=C1NC(=S)NC(=O)C1=Cc1ccc(O)cc1O yielded an IC50 of 32.1 µM. Molecule O=C1NC(=S)NC(=O)C1=Cc1ccc(O)c(O)c1 has an IC50 of 1.61 µM. Molecule COc1ccc(C=C2C(=O)NC(=S)NC2=O)cc1O has an IC50 of 22.8 µM. In the case of O=C1NC(=S)NC(=O)C1=Cc1ccc(O)c(O)c1O, the IC50 is reported as 25.2 µM. COc1cc(C=C2C(=O)NC(=S)NC2=O)cc(OC)c1O showed an IC50 of 46.5 µM. COc1cc(Br)c(C=C2C(=O)NC(=S)NC2=O)cc1OC gave an IC50 of 47.3 µM. O=C1NC(=S)NC(=O)C1=Cc1cccs1 gave an IC50 of 21.5 µM. For CSc1ccc(C=C2C(=O)NC(=S)NC2=O)cc1, the IC50 was 18.1 µM. Molecule O=C1NC(=S)NC(=O)C1=Cc1c(Cl)c2cc(Br)ccc2oc1=O has an IC50 of 62.8 µM. With O=C1NC(=S)NC(=O)C1=Cc1ccncc1 the IC50 was 16 µM. With Cc1cccc(C=C2C(=O)NC(=S)NC2=O)n1 the IC50 was 16 µM. In the case of COc1cc(C=C2C(=O)NC(=S)NC2=O)c(OC)cc1Br, the IC50 is reported as 43.3 µM. COc1cc(C=C2C(=O)NC(=S)NC2=O)cc(I)c1O gave an IC50 of 42.5 µM. For O=C1NC(=S)NC(=O)C1C=C1c2ccccc2Cc2ccccc21, the IC50 was 137 µM. With O=C1NC(=S)NC(=O)C1=Cc1cc(Cl)cc(Cl)c1O the IC50 was 50.3 µM. Molecule Nc1ccccc1C=C1C(=O)NC(=S)NC1=O has an IC50 of 32.3 µM. Work on O=C1NC(=S)NC(=O)C1=Cc1ccc(C=C2C(=O)NC(=S)NC2=O)cc1 yielded an IC50 of 6.7 µM. In the case of O=C1NC(=S)NC(=O)C1=Cc1cc(Br)c(O)c(Br)c1, the IC50 is reported as 10.6 µM. Molecule Cc1ccccc1C=C1C(=O)NC(=S)NC1=O has an IC50 of 42.1 µM. In the case of CCOc1ccc(C=C2C(=O)NC(=S)NC2=O)cc1, the IC50 is reported as 29.4 µM. For COc1cccc(C=C2C(=O)NC(=S)NC2=O)c1O, the IC50 was 19.2 µM. Work on Cc1ccc(C=C2C(=O)NC(=S)NC2=O)o1 yielded an IC50 of 18.2 µM. With COc1ccc(O)c(C=C2C(=O)NC(=S)NC2=O)c1 the IC50 was 32.7 µM. Work on O=C1NC(=S)NC(=O)C1=Cc1c(O)ccc2ccccc12 yielded an IC50 of 21.4 µM. Molecule COc1ccc(C=C2C(=O)NC(=S)NC2=O)cc1OC has an IC50 of 14.3 µM. Molecule NC(N)=S [THIOUREA] has an IC50 of 21 µM.
